Consider two molecules from ChEMBL document CHEMBL3044755, “5-Methyl-1,2,3-thiadiazoles synthesized via ugi reaction and their fungicidal and antiviral activities” (J Agric Food Chem, 2010).

The subject of data set [1] is Tobacco mosaic virus. Description: In vitro antiviral activity against Tobacco mosaic virus (TMV) infected tobacco leaves at 500 ug/ml. Format: functional.
The test system of data set [2] is Tobacco mosaic virus. Description: In vivo antiviral activity against Tobacco mosaic virus (TMV) infected tobacco leaves assessed as inactivation effect at 100 ug/ml co-treated with virus for 30 min before inoculation onto leaves measured at 2-3 days after viral challenge. Format: functional. The gist of the method:
(§1)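 TMV (5.88 10-2 μg/mL) mixed with equal volume of compound solution for 30 min, then rubbed onto upper three leaves of six-leaf tobacco; solvent on lower three leaves as control. Lesions counted 2-3 days later, three repetitions. Inhibition (%) = (CK − A)/CK × 100 from mean lesion counts.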

Data set [3] relates to Nicotiana tabacum. Description: Induction of systemic acquired resistance activity in TMV infected-Nicotiana tabacum (tobacco) leaves at 100 ug/ml. In kind it is functional. The gist of the method: (§2)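 Tobacco/TMV system used for systemic acquired resistance induction. Inhibition ratio calculated from mean lesion numbers on inoculated leaves relative to corresponding control. Tiadinil and ribavirin run as controls.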

For data set [4], the system named is Nicotiana tabacum. Description: Induction of systemic acquired resistance activity in TMV infected-Nicotiana tabacum (tobacco) leaves at 50 ug/ml. Format: functional. In outline: as §2
Data set [5] deals with Fusarium oxysporum. Description: Fungicidal activity against Fusarium oxysporum at 50 ug/ml by growth inhibition method. Format: functional. The following applies: read-out: GI. In outline: (§3)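 Mycelial growth inhibition on potato dextrose agar. The panel covered Alternaria solani, Botrytis cinerea, Cercospora arachidicola, C. beticola, Colletotrichum lagenarium, Fusarium oxysporum, Gibberella zeae, Puccinia triticina, Phytophthora infestans, Physalospora piricola, Pellicularia sasakii and Rhizoctonia solani.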

Data set [6] relates to Mycosphaerella arachidis. Description: Fungicidal activity against Mycosphaerella arachidis at 50 ug/ml by growth inhibition method. In kind it is functional. The following applies: read-out: GI. The gist of the method:
as §3

The test system of data set [7] is Tobacco mosaic virus. Description: In vivo antiviral activity against Tobacco mosaic virus (TMV) infected tobacco leaves assessed as curative effect at 500 ug/ml treated after viral inoculation measured at 2-3 days after viral challenge. In kind it is functional. In outline:
(§4)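 Curative test: whole six-leaf tobacco leaves rubbed with TMV (5.88 10-2 μg/mL), dried in greenhouse, then compound smeared on upper three leaves and solvent on lower three as control. Local lesions scored 2-3 days after inoculation, three repetitions. Inhibition (%) = (CK − A)/CK × 100 on mean lesion numbers.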

For data set [8], the system named is Fusarium graminearum. Description: Fungicidal activity against Fusarium graminearum at 50 ug/ml by growth inhibition method. Format: functional. The following applies: read-out: GI. The gist of the method:
as §3

Data set [9] has as its system Phytophthora infestans. Description: Fungicidal activity against Phytophthora infestans at 50 ug/ml by growth inhibition method. In kind it is functional. Particulars: read-out: GI. The gist of the method:
as §3

Data set [10] deals with Tobacco mosaic virus. Description: In vitro antiviral activity against Tobacco mosaic virus (TMV) infected tobacco leaves at 200 ug/ml. In kind it is functional.
Data set [11] has as its system Tobacco mosaic virus. Description: In vivo antiviral activity against Tobacco mosaic virus (TMV) infected tobacco leaves assessed as inactivation effect at 500 ug/ml co-treated with virus for 30 min before inoculation onto leaves measured at 2-3 days after viral challenge. Format: functional. In outline:
as §1

Data set [12] concerns Cercospora beticola. Description: Fungicidal activity against Cercospora beticola at 50 ug/ml by growth inhibition method. In kind it is functional. Particulars: read-out: GI. In outline: as §3
The test system of data set [13] is Botrytis cinerea. Description: Fungicidal activity against Botryotinia fuckeliana at 50 ug/ml by growth inhibition method. Format: functional. The following applies: read-out: GI. The gist of the method:
as §3

Data set [14] has as its system Tobacco mosaic virus. Description: In vivo antiviral activity against Tobacco mosaic virus (TMV) infected tobacco leaves assessed as protective effect at 100 ug/ml treated 12 hr before viral inoculation measured at 2-3 days after viral challenge. In kind it is functional. The gist of the method: (§5)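 Six-leaf tobacco; compound solution smeared over whole leaves, dried in greenhouse, then after 12 h TMV (5.88 10-2 μg/mL) rubbed onto upper three leaves, with solvent on lower three leaves as control. Local lesions counted 2-3 days post-inoculation, three repetitions. Inhibition (%) = (CK − A)/CK × 100 from mean lesion numbers.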

The test system of data set [15] is Alternaria solani. Description: Fungicidal activity against Alternaria solani at 50 ug/ml by growth inhibition method. Format: functional. The following applies: read-out: GI. The gist of the method: as §3
For data set [16], the system named is Colletotrichum lagenaria. Description: Fungicidal activity against Colletotrichum lagenaria at 50 ug/ml by growth inhibition method. Particulars: read-out: GI. Format: functional. In outline: as §3
For data set [17], the system named is Botryosphaeria berengeriana. Description: Fungicidal activity against Botryosphaeria berengeriana at 50 ug/ml by growth inhibition method. In kind it is functional. Particulars: read-out: GI. In outline:
as §3

For data set [18], the system named is Tobacco mosaic virus. Description: In vivo antiviral activity against Tobacco mosaic virus (TMV) infected tobacco leaves assessed as protective effect at 500 ug/ml treated 12 hr before viral inoculation measured at 2-3 days after viral challenge. In kind it is functional. In outline: as §5
For data set [19], the system named is Nicotiana tabacum. Description: Phytotoxicity against Nicotiana tabacum (tobacco) plant. Format: organism-based. Particulars: in vivo.
In data set [20] the test system is Thanatephorus cucumeris. Description: Fungicidal activity against Thanatephorus cucumeris at 50 ug/ml by growth inhibition method. In kind it is functional. Particulars: read-out: GI. In outline:
as §3

Data set [21] deals with Tobacco mosaic virus. Description: In vivo antiviral activity against Tobacco mosaic virus (TMV) infected tobacco leaves assessed as curative effect at 100 ug/ml treated after viral inoculation measured at 2-3 days after viral challenge. In kind it is functional. In outline: as §4

On to `Cc1ccc(N(C(=O)c2nnsc2C)C(C(=O)NC(C)C)c2ccccc2)cc1Cl` (configuration not stated), for which the inhibition at 500 µg/mL in [1] was determined as 43%. The Activity in data set [2] was 50%; in data set [3], 41%; in data set [4] it was 33%; in [7], 46%; in data set [11], 65%; in [14] it was 40%. In addition, the Activity in data set [18] is listed as 57%; in data set [19], “Non-toxic”; in data set [21], 30%. Besides, the inhibition of growth at 50 µg/mL in data set [5] amounted to 36%; in [6], 21%; in data set [8], 13%; in data set [9] it was 12%; in data set [12] it was 0%; in [13], 85%. For the same molecule, the inhibition of growth at 50 µg/mL stood at 39% in data set [15], 11% in data set [16], 47% in [17] and 64% in data set [20]. The same molecule gave an inhibition at 200 µg/mL in [10] of 30%.
As to `Cc1ccc(N(C(=O)c2nnsc2C)C(C(=O)NC(C)C)c2ccccc2C)cc1Cl` (configuration not stated), the inhibition at 500 µg/mL in [1] amounted to 12%. The Activity amounted to 23% in data set [2]; 0% in [3]; 37% in data set [4]; 42% in [7]; 50% in data set [11]; 13% in data set [14]. The Activity in data set [18] is 38%; in data set [19] it was “Non-toxic”; in [21], 21%. The inhibition of growth at 50 µg/mL in [5] was 19%; in data set [6], 21%; in data set [8], 37%; in data set [9], 10%; in [12], 17%; in data set [13], 76%. Also, the inhibition of growth at 50 µg/mL in [15] was 40%; in data set [16] it was 10%; in data set [17], 31%; in data set [20] it was 69%. In [10], this molecule yielded an inhibition at 200 µg/mL of 58%.

By inhibition is commonly meant the drop in the measured response relative to a control, in per cent. A lower inhibition goes with a response near the control.
